Experiment [1] can be described thus: inhibitors of TNFa-induced NFkB p65 translocation, primary screen, imaging, HUVEC, MLSMR starter and 10KST1 sets (AID 438;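 active = inhibition above 20% together with a positive visual image hit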;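 note: compound added about 3h40 before a 20 min TNFalpha stimulation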;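 for inhibition: signal is the nuclear over cytoplasmic p65 intensity ratio per well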). Particulars: HUVEC TNFa-induced p65 nuclear translocation; cell count: measured here: nuclei count (cytotoxicity indicator), at 2.08 µM; inhibition: at 2 µM, stronger effect = higher value, 0% TNFa-plus-vehicle, 100% no-TNFa wells.
A short description of experiment [2]: endothelial E-selectin expression blockers – imaging, HUVEC, immunofluorescence, MLSMR starter and 10KST1 sets, primary screen (AID 487;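 active = visually confirmed hit in the image check and inhibition above 20%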;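 for inhibition: signal is fraction of cell area covered by stained E-selectin grains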;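 for nuclei count: 100% = median nuclei count of all wells on the same plate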). To be noted: HUVEC TNFalpha-induced E-selectin immunofluorescence imaging, at 2 µM; inhibition: stronger effect = higher value; nuclei count: measured here: cell number, toxicity.
The nature of experiment [3]: Primary imaging screen for DUSP6 inhibitors that restore phospho-Erk in transfected HeLa cells, chemical complementation (AID 609;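 active = compounds giving at least 50% inhibition in the cell-based MKP-3 phosphatase rescue imaging test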;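 for inhibition: phospho-Erk level distribution per well compared with pooled transfected vehicle control wells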). To be noted: HeLa MKP-3 transfected, phospho-Erk imaging KS statistic, at 10 µM, cells stimulated with TPA for 15 min.
Experiment [4] deals with Dual specificity protein phosphatase 6 (Homo sapiens) (UniProt Q16828). Described as above. Particulars: HeLa MKP-3 transfected, phospho-Erk imaging KS statistic; at 10 µM; stronger effect = higher value; cells stimulated with TPA for 15 min.
For experiment [5], the target named is Voltage-gated potassium channel subunit beta-2 (Rattus norvegicus) (UniProt P62483). Kind of experiment: inhibitors of rat Kvbeta2 reductase activity – biochemical, NADPH fluorescence, primary screen (AID 622;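 active = fluorescence slope higher than the sample average by over 3 SD, cut at about -0.22 in these data, passing the limit was not always enough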;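 note: slope of raw intensity against log time taken from 70 to 1610 s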). To be noted: recombinant KvBeta, 4-cyanobenzaldehyde reduction, at 10 µM, stronger effect = higher value.
The target is the same in experiment [6]. Kind of experiment: enhancers of rat Kvbeta2 NADPH turnover – biochemical, NADPH fluorescence, primary screen (AID 623;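 active = NADPH fluorescence slope more negative than the mean of all samples by about 3 SD, 99.7% confidence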;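 note: fluorescence intensity change per second fitted from 20 to 320 s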). Particulars: Recombinant KvBeta, NADPH fluorescence decrease slope, 10 min; at 10 µM; stronger effect = lower value.
Experiment [7] addresses Alpha-2C adrenergic receptor (Homo sapiens) (UniProt P18825). Nature of the experiment: compounds altering alpha2C-coupled GIRK flux – cell-based, HEK293 alpha2C/GIRK1/2, thallium flux, primary screen (AID 624;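 active = fluorescence slope after compound addition differing from the mean of all screened samples at 99.7% confidence, in either direction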;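 note: slope of fluorescence ratio to pre-addition baseline per second over 15 to 24 s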). Particulars: thallium flux BTC fluorescence, at 10 µM, actives lie on both sides.
Experiment [8] in a line: inhibitors of larval lipid processing in zebrafish, primary screen, whole organism, PED6 fluorescence, gall bladder and intestine (AID 686;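 active = a full or partial loss of lipid-probe fluorescence in the fish gall bladder, intestine or both, judged by eye; inactive = no fluorescence loss, or compound toxic to the fish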;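 note: larvae 5 to 7 days old with five fish per well; signal comes from phospholipase A2 cleavage of quenched PED6 carried via bile; overnight exposure to compound and PED6 before scoring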). Particulars: Zebrafish larvae PED6 lipid processing, fluorescence scoring; screened at 20 µM (by protocol). The gist of the method:
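Doses: 20 µM single dose. Test system: live zebrafish larvae aged 5-7 days, whole organism. Quantity: five larvae per well. Measured by: By-eye fluorescence microscopy. Reagent: ingested quenched lipid PED6 at 100 nM. Read-out: visual per-well fluorescence inhibition score. Times: overnight exposure of larvae to compound plus PED6.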

Experiment [9] is described as follows: loss of swimming-algae plug formation – whole organism, Chlamydomonas reinhardtii, WT vs cilia-less mutant, absorbance, 96-well, primary screen (AID 463189).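 Note: 0% = wild type cc124 cells in DMSO and 100% = ciliumless bld1 mutant cells.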 To be noted: Chlamydomonas reinhardtii gravitaxis, OD600 absorbance, 2 days; at 10 µM; stronger effect = higher value.
The mark [10] stands for this setting: measured here: cell density z-score.
[11] abbreviates: measured here: nuclear c-Myc green intensity z-score.
Where [12] appears, read: measured here: nuclear pErk red intensity z-score, stronger effect = higher value.

Activity calls are given as the source filed them.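 Rule for the calls, unless noted: active = inhibition at or above 50% relative to wild type and mutant plate controls; inactive = inhibition below 50%.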

Dual specificity protein phosphatase 6 (Homo sapiens), sequence (Q16828 whole entry, looked up): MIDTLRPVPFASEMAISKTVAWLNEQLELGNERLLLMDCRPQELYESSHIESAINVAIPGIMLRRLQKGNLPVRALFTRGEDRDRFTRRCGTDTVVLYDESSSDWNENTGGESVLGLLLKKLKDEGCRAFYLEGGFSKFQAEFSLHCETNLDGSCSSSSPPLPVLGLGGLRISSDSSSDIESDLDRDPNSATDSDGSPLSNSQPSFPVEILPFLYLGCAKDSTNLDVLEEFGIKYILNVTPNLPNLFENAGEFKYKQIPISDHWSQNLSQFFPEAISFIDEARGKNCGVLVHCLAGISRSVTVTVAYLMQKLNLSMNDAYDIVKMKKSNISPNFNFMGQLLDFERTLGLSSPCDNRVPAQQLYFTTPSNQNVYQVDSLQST
Voltage-gated potassium channel subunit beta-2 (Rattus norvegicus), sequence (P62483 whole entry, looked up): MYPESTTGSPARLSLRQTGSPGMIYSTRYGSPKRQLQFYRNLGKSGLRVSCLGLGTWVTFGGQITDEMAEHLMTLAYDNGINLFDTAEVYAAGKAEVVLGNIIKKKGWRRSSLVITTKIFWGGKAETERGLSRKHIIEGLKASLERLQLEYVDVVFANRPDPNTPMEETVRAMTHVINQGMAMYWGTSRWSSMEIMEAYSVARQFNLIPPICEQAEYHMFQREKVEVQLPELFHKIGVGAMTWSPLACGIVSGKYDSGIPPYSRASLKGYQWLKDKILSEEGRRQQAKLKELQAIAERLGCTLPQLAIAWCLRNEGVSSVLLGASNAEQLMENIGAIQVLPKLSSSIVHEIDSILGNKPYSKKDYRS
Alpha-2C adrenergic receptor (Homo sapiens), sequence (P18825 whole entry, looked up): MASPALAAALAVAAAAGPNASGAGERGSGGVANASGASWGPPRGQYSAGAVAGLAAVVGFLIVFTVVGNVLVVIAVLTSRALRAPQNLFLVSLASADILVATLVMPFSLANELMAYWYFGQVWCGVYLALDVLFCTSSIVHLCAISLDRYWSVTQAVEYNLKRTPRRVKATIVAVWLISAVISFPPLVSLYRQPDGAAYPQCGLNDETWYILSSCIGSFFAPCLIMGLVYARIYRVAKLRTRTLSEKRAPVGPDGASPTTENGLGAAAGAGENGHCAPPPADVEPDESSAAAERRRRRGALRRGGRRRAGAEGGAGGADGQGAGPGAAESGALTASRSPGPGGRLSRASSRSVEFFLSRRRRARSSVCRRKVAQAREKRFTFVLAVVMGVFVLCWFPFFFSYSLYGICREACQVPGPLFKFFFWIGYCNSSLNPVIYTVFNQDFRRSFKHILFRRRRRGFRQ

The term inhibition denotes the drop in the measured response relative to a control, in per cent. Regarding `CCCCN(CCCC)c1nc2ccccc2nc1C(C#N)C(=O)NCCCOC` (stereo unspecified), the cell count in [1] is 382. The inhibition in experiment [1] is -6.8% (inactive); in [2], -187% (inactive); in experiment [4], -5.89% (inactive); in experiment [9] it was 5.14% (inactive). Besides, the nuclei count in experiment [2] is 156%. Also, the z-score in [3] (setting [10]) was -0.742; in experiment [3] (setting [11]), 0.7; in experiment [3] (setting [12]), 0.633. The fluorescence slope in experiment [5] was -0.0828 (active). Moreover, the NADPH fluorescence slope in experiment [6] was 9.1e-06 (inactive). Moreover, in experiment [7], the slope was 0 (active). For the same compound, the compound was called inactive in experiment [8].
In the case of `COc1ccc(S(=O)(=O)N2CCC(N3CCCCC3)CC2)cc1`, the cell count in experiment [1] amounted to 454. The inhibition in [1] was -22.7% (inactive); in experiment [2], -217% (inactive); in experiment [4] it was 29.3% (inactive); in experiment [9] it was 68% (active). The nuclei count in experiment [2] worked out at 148%. The z-score was 0.445 in experiment [3] (setting [10]), -1.43 in [3] (setting [11]) and -2.35 in experiment [3] (setting [12]). In addition, in [5], the fluorescence slope is -0.314 (inactive). Moreover, the NADPH fluorescence slope in experiment [6] was -2e-05 (inactive). For the same compound, the slope in experiment [7] was 0.00443 (inactive). Besides, the result in experiment [8] was inactive.
Regarding `CC1(C)Cc2c(C#N)c(NCC3CCCO3)nc(-c3ccco3)c2CO1` (stereo unspecified), the cell count in experiment [1] was determined as 508. Also, the inhibition in experiment [1] was -1.3% (inactive); in [2], -83% (inactive); in experiment [4], 11.9% (inactive); in [9] it was 1.27% (inactive). Besides, the nuclei count in experiment [2] was determined as 123%. The z-score was -1.04 in [3] (setting [10]), 1.4 in experiment [3] (setting [11]) and -1.27 in experiment [3] (setting [12]). Also, in experiment [5], the fluorescence slope is -0.337 (inactive). Also, the NADPH fluorescence slope in [6] was 1e-05 (inactive). Further, the slope in [7] is 0.00551 (inactive). Moreover, the compound was classed as inactive in experiment [8].
In the case of `Brc1ccc(-c2cnc3n2CCCC3)cc1`, the cell count in [1] is 363. Besides, the inhibition in [1] is -4.2% (inactive); in experiment [2], -15.9% (inactive); in [4] it was 5.65% (inactive); in experiment [9], 142% (active). Further, the nuclei count in [2] amounted to 108%. Besides, the z-score in [3] (setting [10]) is 0.187; in experiment [3] (setting [11]), 2.77; in experiment [3] (setting [12]), -1.27. Also, the fluorescence slope in experiment [5] is -0.46 (inactive). Moreover, the NADPH fluorescence slope in [6] was -0.000301 (inactive). In addition, the slope in experiment [7] was 0.00468 (inactive). The call in experiment [8] was inactive.
Take `CCCCNc1nc2c(c(=O)n(C)c(=O)n2C)n1Cc1cccc(OC)c1`: the cell count in experiment [1] came to 452. The inhibition in experiment [1] was -7.7% (inactive); in [2], -133% (inactive); in experiment [4], -5.62% (inactive); in [9], 1.32% (inactive). The compound also displayed a nuclei count in [2] of 175%. Also, the z-score is 0.299 in experiment [3] (setting [10]), -0.341 in [3] (setting [11]) and -1.15 in [3] (setting [12]). In experiment [5], the fluorescence slope is -0.378 (inactive). For the same compound, the NADPH fluorescence slope in experiment [6] is -1.6e-05 (inactive). The slope in [7] was 0.00373 (inactive). Also, in experiment [8], the outcome was “active; weak signal in gallbladder and intestine”.
On to `O=C1CCC(=O)N1c1nc2nc(-c3ccccc3)cc(-c3ccccc3)n2n1`, for which, in experiment [1], the cell count amounted to 360. Also, the inhibition in experiment [1] is -6.9% (inactive); in [2] it was -15.6% (inactive); in [4], 5.42% (inactive); in [9], 46.1% (inactive). This compound also showed a nuclei count in experiment [2] of 91%. In addition, the results for the z-score in experiment [3] (setting [10]), in experiment [3] (setting [11]) and in experiment [3] (setting [12]) were -0.411, 1.12 and 0.232, respectively. The fluorescence slope in experiment [5] is -0.467 (inactive). The NADPH fluorescence slope in experiment [6] was -3e-05 (inactive). Also, the slope in [7] is 0.00473 (inactive). Also, the compound was called inactive in experiment [8].
As to `COc1ccc2[nH]c(C)c(C(=O)CN3CC(C)OC(C)C3)c2c1` (stereo unspecified), in [1], the cell count was found to be 551. The inhibition in [1] is -0.3% (inactive); in [2] it was -1% (inactive); in [4], 3.5% (inactive); in [9], 7.59% (inactive). Further, the nuclei count in [2] came to 143%. Also, the z-score is -0.788 in [3] (setting [10]), 1.62 in experiment [3] (setting [11]) and -0.00446 in experiment [3] (setting [12]). The fluorescence slope in [5] is -0.194 (inactive). Besides, in experiment [6], the NADPH fluorescence slope is 2.2e-05 (inactive). Besides, the slope in experiment [7] was 0.00534 (inactive). For the same compound, the call in [8] was inactive.

These data come from PubChem BioAssay.
